Experimental data published in ChEMBL document CHEMBL1137196, “Non-peptide oxytocin agonists” (Bioorg Med Chem Lett, 2004).

Legend:
Vasopressin V2 receptor = Vasopressin V2 receptor (Homo sapiens, UniProt P30518); assay: Effective concentration for human Vasopressin V2 receptor
Procedure, shortened: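 293 cells in phenol red-free DMEM with penicillin and 10% foetal calf serum were dual-transfected with V2 receptor and CRE-luciferase constructs, then grown 24 h at 37°C/5% CO2 before and after plating. Compounds came from 10 mM DMSO stocks (0.1% DMSO final). Luciferase was measured after 5 h at 37°C. EC50 from a 4-parameter logistic fit; mean ± SD (n≥3), or mean ± range where n=2.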

Oxytocin receptor = biological target: T1, Oxytocin receptor (Homo sapiens, UniProt P30559); assay: Effective concentration for human Oxytocin receptor
T1 sequence (P30559 whole entry): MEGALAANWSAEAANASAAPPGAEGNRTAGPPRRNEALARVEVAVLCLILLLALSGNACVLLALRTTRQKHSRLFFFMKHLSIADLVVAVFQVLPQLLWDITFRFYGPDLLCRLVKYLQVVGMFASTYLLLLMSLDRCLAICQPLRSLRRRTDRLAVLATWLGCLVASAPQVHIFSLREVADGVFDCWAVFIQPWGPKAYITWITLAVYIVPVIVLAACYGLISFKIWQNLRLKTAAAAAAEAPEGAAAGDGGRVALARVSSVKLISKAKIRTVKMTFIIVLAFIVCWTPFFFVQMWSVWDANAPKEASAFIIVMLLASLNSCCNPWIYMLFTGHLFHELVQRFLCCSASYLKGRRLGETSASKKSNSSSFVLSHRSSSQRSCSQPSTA
Procedure, shortened: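 CHO cells kept in phenol red-free DMEM with penicillin and 10% foetal calf serum, dual-transfected with human OT receptor and NFAT-luciferase constructs, then grown 24 h at 37°C/5% CO2 before and after plating. Compounds were diluted from 10 mM DMSO stocks (0.1% DMSO final). Luciferase was read after 5 h at 37°C. EC50 came from a 4-parameter logistic fit; mean ± SD (n≥3), or mean ± range where n=2.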

[1] = biological target: Oxytocin receptor (Homo sapiens) (UniProt P30559); assay: Agonist activity against Oxytocin receptor relative to oxytocin at 3 uM

Sequence of Vasopressin V2 receptor (P30518 whole entry): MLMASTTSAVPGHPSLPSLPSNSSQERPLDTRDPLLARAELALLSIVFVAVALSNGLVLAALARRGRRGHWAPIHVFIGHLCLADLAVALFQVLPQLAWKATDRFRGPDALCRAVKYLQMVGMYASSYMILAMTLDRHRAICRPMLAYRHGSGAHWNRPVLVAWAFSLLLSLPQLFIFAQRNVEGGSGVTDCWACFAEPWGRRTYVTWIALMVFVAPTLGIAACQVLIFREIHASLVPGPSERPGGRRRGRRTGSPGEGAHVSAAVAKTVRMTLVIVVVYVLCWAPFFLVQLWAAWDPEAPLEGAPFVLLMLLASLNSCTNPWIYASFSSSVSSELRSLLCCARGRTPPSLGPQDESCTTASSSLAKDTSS

SMILES | EC50 (Vasopressin V2 receptor) | EC50 (Oxytocin receptor) | Relativity [1]
CO[C@@H]1C[C@@H](C(=O)N2CCC(N3CCCC3)CC2)N(C(=O)NCc2ccc(C(=O)N3CCCCc4sccc43)cc2Cl)C1 | 1100 nM | 2300 nM | 
Cc1cc(C(=O)N2CCCCc3ccccc32)ccc1CNC(=O)NCC(=O)N(C)C |  |  | 33%
CO[C@@H]1C[C@@H](C(=O)N2CCCN(C)CC2)N(C(=O)NCc2ccc(C(=O)N3CCCCc4sccc43)cc2Cl)C1 | 1300 nM | 2800 nM | 
CO[C@@H]1C[C@@H](C(=O)NCCN(C)C)N(C(=O)NCc2ccc(C(=O)N3CCCCc4sccc43)cc2Cl)C1 | 1800 nM | > 10000 nM | 
CO[C@@H]1C[C@@H](C(=S)N2CCC(N3CCCC3)CC2)N(C(=O)NCc2ccc(C(=O)N3CCCCc4sccc43)cc2Cl)C1 | 100 nM | 480 nM | 
CO[C@@H]1C[C@@H](C(=O)N2CCC(N3CCCCC3)CC2)N(C(=O)NCc2ccc(C(=O)N3CCCCc4sccc43)cc2Cl)C1 | 1200 nM | 2200 nM | 
CO[C@@H]1C[C@@H](C(=S)NCCc2ccccn2)N(C(=O)NCc2ccc(C(=O)N3CCCCc4sccc43)cc2Cl)C1 | 200 nM | 470 nM | 
CC(C)NC(=O)C[C@H]1CCCN(C(=O)c2ccc(N3CCCC3)cc2Cl)c2ccccc21 |  |  | < 10%
Cc1cc(C(=O)N2CCCCc3sccc32)ccc1CNC(=O)N1CCC[C@H]1C(=S)N1CCCN(C)CC1 | 890 nM | 640 nM | 
CO[C@@H]1C[C@@H](C(=O)NCCc2ccccn2)N(C(=O)NCc2ccc(C(=O)N3CCCCc4sccc43)cc2Cl)C1 | 570 nM | 1500 nM | 
Cc1cc(C(=O)N2Cc3cnn(C)c3Nc3ccccc32)ccc1CNC(=O)N1CCC[C@H]1C(=S)N1CCCN(C)CC1 | 850 nM | 33 nM | 
Cc1ccn(-c2ccc(C(=O)N3Cc4cccn4Cc4ccccc43)c(Cl)c2)n1 |  |  | < 10%
CN1CCCN(C(=S)[C@@H]2CCCN2C(=O)NCc2ccc(C(=O)N3CCCCc4sccc43)cc2Cl)CC1 | 1800 nM | 810 nM | 
CO[C@@H]1C[C@@H](C(=S)N2CCCN(C)CC2)N(C(=O)NCc2ccc(C(=O)N3CCCCc4sccc43)cc2Cl)C1 | 230 nM | 430 nM | 
